Measured values of several laboratories.
Compare with care: the assays were run in different laboratories.
Target: Tyrosine-protein kinase TXK (TXK, Homo sapiens, UniProt P42681)
Residues used in one study (P42681 1-527): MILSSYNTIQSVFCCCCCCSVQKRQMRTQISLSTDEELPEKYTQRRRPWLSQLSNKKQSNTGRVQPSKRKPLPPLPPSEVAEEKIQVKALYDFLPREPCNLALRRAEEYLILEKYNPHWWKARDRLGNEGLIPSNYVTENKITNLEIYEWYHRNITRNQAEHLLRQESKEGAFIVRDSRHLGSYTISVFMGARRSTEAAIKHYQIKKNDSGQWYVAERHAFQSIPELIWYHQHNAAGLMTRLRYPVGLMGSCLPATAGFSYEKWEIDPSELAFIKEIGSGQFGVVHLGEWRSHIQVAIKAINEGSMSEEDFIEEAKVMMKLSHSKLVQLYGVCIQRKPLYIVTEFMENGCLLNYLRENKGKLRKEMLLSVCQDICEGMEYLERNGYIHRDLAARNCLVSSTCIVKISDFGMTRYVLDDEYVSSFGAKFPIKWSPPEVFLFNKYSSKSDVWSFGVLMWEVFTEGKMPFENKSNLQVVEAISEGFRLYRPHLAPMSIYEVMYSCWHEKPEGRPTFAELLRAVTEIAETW

Structure (SMILES) | test | conditions | remaining binding [%]
FC(F)(F)Oc1cccc(-c2cnc3ccc(-c4ccncc4)nn23)c1 | binding, competition with immobilised ligand | 5 µM | 55
C[C@@H]1CCN(c2nccc(-c3cnn4ncccc34)n2)C1 | binding | 1 µM | 100
Cc1cnc(Nc2ccc(C(=O)N3CCC(N4CCCC4)CC3)cc2)nc1-c1cc2ccccc2s1 | binding, competition with immobilised ligand | 1 µM | 59
CNC(=O)[C@@H]1CC[C@@H](n2c(-c3ccc4cnccc4c3)nc3ccc(C(=O)NCc4cccc(C(N)=O)c4)cc32)C1 | binding, competition with immobilised ligand | 1 µM | 100
O=C(Nc1c[nH]nc1C(=O)NC1CCNCC1)c1cc(F)cc(F)c1 | binding, competition with immobilised ligand | 1 µM | 100
CCS(=O)(=O)c1cc2cc(C[C@@](O)(CC(C)(C)c3ccc(F)cc3C(N)=O)C(F)(F)F)[nH]c2cn1 | cell-free assay, competition with immobilised ligand | 1 µM | 97
O=C(NCCCN1CCOCC1)c1ccc(Nc2ncc(Cl)c(-c3ccc(Cl)s3)n2)cc1 | binding, competition with immobilised ligand | 1 µM | 99
N[C@H]1CCN(c2nccc(-c3cnn4ncccc34)n2)C1 | binding | 1 µM | 100
CCN1CCN(Cc2ccc(C(=O)Nc3ccc(C)c(Oc4ccc5c(c4)CC(=O)N5)c3)cc2C(F)(F)F)CC1 | binding, competition with immobilised ligand | 1 µM | 100
c1cnn2ncc(-c3ccnc(N4CCC45COC5)n3)c2c1 | binding | 1 µM | 100
CC(=O)c1c(NS(C)(=O)=O)c2cc(-c3ccc(Cl)cc3)c(-c3ccc(Cl)cc3Cl)nc2n(C)c1=O | cell-free assay, competition with immobilised ligand | 1 µM | 100
CC1CCCN1c1nccc(-c2cnn3ncccc23)n1 (stereo not shown) | binding | 1 µM | 100
C=CC(=O)N1CCC(C(=O)NCC(=O)N2CCN(c3nc(-c4cnc(N)nc4C(F)F)nc(N4CCOCC4)n3)CC2)CC1 | binding, competition with immobilised ligand | 1 µM | 100
O=C(NCCCN1CCOCC1)c1ccc(Nc2nccc(-c3cc4ccccc4s3)n2)cc1 | binding, competition with immobilised ligand | 1 µM | 86
CCc1ccccc1C(=O)Nc1n[nH]c2c(C)c(F)c(C3C(C#N)=C(C)N(C)C(C)=C3C#N)cc12 | binding, competition with immobilised ligand | 1 µM | 84
COc1ccnn2ncc(-c3ccnc(N(C)C)n3)c12 | binding | 1 µM | 100
CCCOc1ccc([C@@H]2[C@@H](C(=O)O)[C@H](c3ccc4c(c3)OCO4)CN2CC(=O)Nc2c(CC)cccc2CC)cc1 | binding, competition with immobilised ligand | 1 µM | 100
c1cncc(-c2cccc(Nc3nccc(NC4CCCCC4)n3)c2)c1 | binding, competition with immobilised ligand | 10 µM | 20
Cn1nc(C(F)(F)F)cc1-c1cnc(N2CCc3cc(S(=O)(=O)Nc4c(F)cc(Cl)cc4F)cc(N4CCCC4=O)c32)nc1 | binding, competition with immobilised ligand | 1 µM | 100
CN(C)c1ncc(F)c(-c2cnn3ncccc23)n1 | binding | 1 µM | 100
COc1cnc(Nc2cccc(S(N)(=O)=O)c2)nc1N1CCN(c2ccccc2)C(=O)C1 | binding, competition with immobilised ligand | 1 µM | 100
CC1=C(C#N)[C@@H](c2ccc3[nH]nc(C)c3c2)C(C#N)=C(c2ccc(Cl)cc2)N1 | binding, competition with immobilised ligand | 1 µM | 88.1
